Test results from the RNAGym collection of RNA variant scans (doi:10.1002/anie.201605470).

B1: Osa-1-4 twister ribozyme (parent)
chain: CCGCCUAACACUGCCAAUGCCGGUCCCAAGCCCGGAUAAAAGUGGAGGGGGCGG

Variants of: B1
Assay: self-cleavage, relative activity (ratio to wild type); higher = more cleavage; co-transcriptional
Method in brief: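 A DNA template was synthesised for a 54-nucleotide twister ribozyme from Oryza sativa, with 97 % wild-type base and 1 % of each other base at each of the 48 positions downstream of the cleavage site. The ribozyme cleaved itself co-transcriptionally during 2 h of in vitro transcription at 37 °C. Reverse transcription with a template-switching oligonucleotide, PCR amplification and deep sequencing followed, and cleavage status came from reads with or without upstream sequence. Relative activity is the fraction cleaved normalised to wild type.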

Variant	self-cleavage
A40U G50U	0.34
A40U G51A	0.18
A40U G51C	0.06
A40U G51U	0.1
A40U G53A	0.19
A40U G53C	0.06
A40U G53U	0.11
A40U G54A	0.25
A40U G54C	0.19
A40U G54U	0.47
A40U U12A	1
A40U U12C	0.19
A40U U12G	0.36
A40U U18A	0.77
A40U U18C	0.71
A40U U18G	0.64
A40U U24A	0.06
A40U U24C	0.09
A40U U24G	0.03
A40U U37A	0.87
A40U U37C	0.77
A40U U37G	0.94
A40U U43A	0.18
A40U U43C	0.13

Variant	self-cleavage
A40U U43G	0.1
A41C	0.99
A41C A7C	0.05
A41C A7G	0.18
A41C A7U	0.09
A41C A8C	0.09
A41C A8G	0.24
A41C A8U	0.16
A41C A46C	0.05
A41C A46G	0.06
A41C A46U	0.08
A41C C9A	0.39
A41C C9G	0.41
A41C C9U	0.79
A41C C11A	0.71
A41C C11G	0.24
A41C C11U	0.81
A41C C14A	0.07
A41C C14G	0.15
A41C C14U	0.22
A41C C15A	0.27
A41C C15G	0.14
A41C C15U	0.36
A41C C20A	0.92

Variant	self-cleavage
A41C C20G	0.13
A41C C20U	0.95
A41C C21A	0.45
A41C C21G	0.08
A41C C21U	1.04
A41C C25A	0.08
A41C C25G	0.08
A41C C25U	0.8
A41C C26A	0.06
A41C C26G	0.09
A41C C26U	0.8
A41C C27A	0.13
A41C C27G	0.06
A41C C27U	0.12
A41C C31A	0.04
A41C C31G	0.09
A41C C31U	0.8
A41C C32A	0.08
A41C C32G	0.11
A41C C32U	0.09
A41C C33A	0.13
A41C C33G	0.09
A41C C33U	0.7
A41C C52A	0.94

Variant	self-cleavage
A41C C52G	1.04
A41C C52U	1.03
A41C G13A	0.08
A41C G13C	0.02
A41C G13U	0.04
A41C G19A	0.74
A41C G19C	0.14
A41C G19U	0.15
A41C G22A	0.8
A41C G22C	0.05
A41C G22U	0.49
A41C G23A	0.29
A41C G23C	0.06
A41C G23U	0.06
A41C G30A	0.05
A41C G30C	0.05
A41C G30U	0.04
A41C G34A	0.76
A41C G34C	0.32
A41C G34U	0.73
A41C G35A	0.81
A41C G35C	0.63
A41C G35U	0.76
A41C G42A	0.19

Variant	self-cleavage
A41C G42C	0.12
A41C G42U	0.11
A41C G44A	0.81
A41C G44C	0.97
A41C G44U	0.9
A41C G45A	0.13
A41C G45C	0.06
A41C G45U	0.11
A41C G47A	0.17
A41C G47C	0.09
A41C G47U	0.2
A41C G48A	0.08
A41C G48C	0.1
A41C G48U	0.07
A41C G49A	0.11
A41C G49C	0.08
A41C G49U	0.12
A41C G50A	0.37
A41C G50C	0.93
A41C G50U	1
A41C G51A	0.28
A41C G51C	0.07
A41C G51U	0.16
A41C G53A	0.73

Variant	self-cleavage
A41C G53C	0.08
A41C G53U	0.28
A41C G54A	0.92
A41C G54C	0.85
A41C G54U	0.89
A41C U12A	0.97
A41C U12C	0.55
A41C U12G	0.8
A41C U18A	0.92
A41C U18C	0.8
A41C U18G	0.85
A41C U24A	0.13
A41C U24C	0.1
A41C U24G	0.03
A41C U37A	0.92
A41C U37C	1
A41C U37G	1.02
A41C U43A	0.45
A41C U43C	0.22
A41C U43G	0.12
A41G	0.84
A41G A7C	0.05
A41G A7G	0.14
A41G A7U	0.08

Variant	self-cleavage
A41G A8C	0.09
A41G A8G	0.19
A41G A8U	0.1
A41G A46C	0.06
A41G A46G	0.07
A41G A46U	0.08
A41G C9A	0.08
A41G C9G	0.22
A41G C9U	0.11
A41G C11A	0.12
A41G C11G	0.18
A41G C11U	0.34
A41G C14A	0.07
A41G C14G	0.14
A41G C14U	0.24
A41G C15A	0.18
A41G C15G	0.28
A41G C15U	0.22
A41G C20A	0.85
A41G C20G	0.12
A41G C20U	0.85
A41G C21A	0.22
A41G C21G	0.13
A41G C21U	0.75

Variant	self-cleavage
A41G C25A	0.07
A41G C25G	0.06
A41G C25U	0.16
A41G C26A	0.05
A41G C26G	0.09
A41G C26U	0.17
A41G C27A	0.09
A41G C27G	0.04
A41G C27U	0.09
A41G C31A	0.04
A41G C31G	0.11
A41G C31U	0.17
A41G C32A	0.06
A41G C32G	0.13
A41G C32U	0.08
A41G C33A	0.07
A41G C33G	0.1
A41G C33U	0.12
A41G C52A	0.84
A41G C52G	0.84
A41G C52U	0.88
A41G G13A	0.06
A41G G13C	0.03
A41G G13U	0.04

Variant	self-cleavage
A41G G19A	0.17
A41G G19C	0.08
A41G G19U	0.09
A41G G22A	0.48
A41G G22C	0.05
A41G G22U	0.27
A41G G23A	0.12
A41G G23C	0.07
A41G G23U	0.06
A41G G30A	0.05
A41G G30C	0.05
A41G G30U	0.05
A41G G34A	0.41
A41G G34C	0.16
A41G G34U	0.18
A41G G35A	0.57
A41G G35C	0.15
A41G G35U	0.51
A41G G42A	0.72
A41G G42C	0.37
A41G G42U	0.44
A41G G44A	0.14
A41G G44C	0.39
A41G G44U	0.31

Variant	self-cleavage
A41G G45A	0.09
A41G G45C	0.05
A41G G45U	0.09
A41G G47A	0.1
A41G G47C	0.07
A41G G47U	0.08
A41G G48A	0.08
A41G G48C	0.08
A41G G48U	0.05
A41G G49A	0.08
A41G G49C	0.06
A41G G49U	0.07
A41G G50A	0.34
A41G G50C	0.77
A41G G50U	0.91
A41G G51A	0.41
A41G G51C	0.09
A41G G51U	0.12
A41G G53A	0.61
A41G G53C	0.08
A41G G53U	0.25
A41G G54A	0.81
A41G G54C	0.8
A41G G54U	0.82

Variant	self-cleavage
A41G U12A	0.87
A41G U12C	0.78
A41G U12G	0.21
A41G U18A	0.77
A41G U18C	0.74
A41G U18G	0.83
A41G U24A	0.07
A41G U24C	0.07
A41G U24G	0.04
A41G U37A	0.86
A41G U37C	0.59
A41G U37G	0.87
A41G U43A	0.21
A41G U43C	0.13
A41G U43G	0.16
A41U	1.02
A41U A7C	0.03
A41U A7G	0.31
A41U A7U	0.11
A41U A8C	0.07
A41U A8G	0.41
A41U A8U	0.25
A41U A46C	0.06
A41U A46G	0.07

Variant	self-cleavage
A41U A46U	0.09
A41U C9A	0.42
A41U C9G	0.79
A41U C9U	0.78
A41U C11A	0.79
A41U C11G	0.45
A41U C11U	0.9
A41U C14A	0.13
A41U C14G	0.3
A41U C14U	0.7
A41U C15A	0.26
A41U C15G	0.64
A41U C15U	0.56
A41U C20A	0.85
A41U C20G	0.19
A41U C20U	0.95
A41U C21A	0.87
A41U C21G	0.1
A41U C21U	1
A41U C25A	0.1
A41U C25G	0.11
A41U C25U	0.91
A41U C26A	0.06
A41U C26G	0.11

Variant	self-cleavage
A41U C26U	0.93
A41U C27A	0.18
A41U C27G	0.08
A41U C27U	0.16
A41U C31A	0.04
A41U C31G	0.13
A41U C31U	0.94
A41U C32A	0.1
A41U C32G	0.18
A41U C32U	0.17
A41U C33A	0.14
A41U C33G	0.1
A41U C33U	0.81
A41U C52A	1.02
A41U C52G	1.05
A41U C52U	1.04
A41U G13A	0.14
A41U G13C	0.03
A41U G13U	0.03
A41U G19A	0.94
A41U G19C	0.24
A41U G19U	0.35
A41U G22A	1
A41U G22C	0.1

Variant	self-cleavage
A41U G22U	0.85
A41U G23A	0.62
A41U G23C	0.08
A41U G23U	0.09
A41U G30A	0.06
A41U G30C	0.04
A41U G30U	0.04
A41U G34A	0.82
A41U G34C	0.47
A41U G34U	0.74
A41U G35A	0.83
A41U G35C	0.77
A41U G35U	0.87
A41U G42A	0.35
A41U G42C	0.2
A41U G42U	0.15
A41U G44A	0.88
A41U G44C	0.98
A41U G44U	0.87
A41U G45A	0.25
A41U G45C	0.06
A41U G45U	0.12
